Measured values from ChEMBL document CHEMBL1629657, “In vitro antimicrobial activity of a new cephalosporin, ceftaroline, and determination of quality control ranges for MIC testing” (2009).
Values after ≈ are worked out from the molar mass of the structure shown.

Legend:
Type in all cases: functional
Enterococcus faecalis [1] = experiment: Antimicrobial activity against vancomycin-susceptible Enterococcus faecalis by broth microdilution method
In short: (§1)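 Clinical isolates were tested by CLSI broth microdilution in unsupplemented cation-adjusted Mueller-Hinton broth. The read-out was the MIC, reported as MIC90 (μg/ml) per species or phenotypic group. Ceftriaxone, levofloxacin and imipenem were run in parallel as comparators.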

Enterococcus faecium [2] = experiment: Antimicrobial activity against vancomycin-susceptible Enterococcus faecium by broth microdilution method; in short: as §1
[3] = test system: Stenotrophomonas maltophilia; experiment: Antimicrobial activity against Stenotrophomonas maltophilia by broth microdilution method; in short: as §1
Staphylococcus [4] = experiment: Antimicrobial activity against methicillin-resistant coagulase-negative Staphylococcus by broth microdilution method
In short: (§2)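 Isolates of the stated resistance phenotype were tested by CLSI broth microdilution in unsupplemented cation-adjusted Mueller-Hinton broth. Ceftaroline was compared with ceftriaxone, levofloxacin and imipenem. Activity was expressed as MICs (MIC90 in μg/ml).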

Shigella sp. = experiment: Antimicrobial activity against Shigella spp. by broth microdilution method; in short: as §1
Burkholderia cepacia = experiment: Antimicrobial activity against Burkholderia cepacia by broth microdilution method; in short: as §1
Serratia marcescens = experiment: Antimicrobial activity against Serratia marcescens by broth microdilution method; in short: as §1
Streptococcus pyogenes [5] = experiment: Antimicrobial activity against macrolide-resistant Streptococcus pyogenes by broth microdilution method
In short: (§3)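 CLSI broth microdilution in cation-adjusted Mueller-Hinton broth with 3% lysed horse blood, against streptococcal clinical isolates of the stated phenotype. Ceftaroline was compared with ceftriaxone, levofloxacin and imipenem. Activity was expressed as MICs (MIC90 in μg/ml).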

Salmonella sp. = experiment: Antimicrobial activity against Salmonella spp. by broth microdilution method; in short: as §1
Haemophilus influenzae [6] = experiment: Antimicrobial activity against beta-lactamase-negative Haemophilus influenzae by broth microdilution method
In short: (§4)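 CLSI broth microdilution in Haemophilus test medium (cation-adjusted Mueller-Hinton base) against clinical H. influenzae isolates of the stated phenotype. Ceftaroline was compared with ceftriaxone, levofloxacin and imipenem. Activity was expressed as MICs (MIC90 in μg/ml).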

Staphylococcus aureus [7] = experiment: Antimicrobial activity against vancomycin-resistant Staphylococcus aureus by broth microdilution method; in short: as §2
Escherichia coli [8] = experiment: Antimicrobial activity against ESBL-positive Escherichia coli by broth microdilution method; in short: as §1
Providencia stuartii = experiment: Antimicrobial activity against Proteus stuartii by broth microdilution method; in short: as §1
Klebsiella pneumoniae [9] = experiment: Antimicrobial activity against ESBL-positive Klebsiella pneumoniae by broth microdilution method; in short: as §1
Escherichia coli [10] = experiment: Antimicrobial activity against ESBL-negative Escherichia coli by broth microdilution method; in short: as §1
Streptococcus viridans = experiment: Antimicrobial activity against Streptococcus viridans group clinical isolate by broth microdilution method
In short: (§5)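 Streptococcal isolates were tested by CLSI broth microdilution in cation-adjusted Mueller-Hinton broth supplemented with 3% lysed horse blood. The read-out was the MIC, with MIC90 (μg/ml) reported per group. Ceftriaxone, levofloxacin and imipenem served as comparators.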

Staphylococcus aureus [11] = experiment: Antimicrobial activity against vancomycin-intermediate Staphylococcus aureus by broth microdilution method; in short: as §1
Pseudomonas aeruginosa [12] = experiment: Antimicrobial activity against Pseudomonas aeruginosa by broth microdilution method; in short: as §1
[13] = fT>MIC Streptococcus pneumoniae infected mouse model for 1-log kill
Corynebacterium jeikeium = experiment: Antimicrobial activity against Corynebacterium jeikeium by broth microdilution method; in short: as §1
Enterobacter cloacae = experiment: Antimicrobial activity against ESBL-negative Enterobacter cloacae by broth microdilution method; in short: as §1
Haemophilus influenzae [14] = experiment: Antimicrobial activity against beta-lactamase-positive Haemophilus influenzae by broth microdilution method
In short: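 H. influenzae isolates were tested by CLSI broth microdilution using Haemophilus test medium. The MIC was read and MIC90 (μg/ml) reported for the group. Ceftriaxone, levofloxacin and imipenem served as comparators.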

Klebsiella pneumoniae [15] = experiment: Antimicrobial activity against ESBL-negative Klebsiella pneumoniae by broth microdilution method; in short: as §1
Streptococcus pneumoniae [16] = experiment: Antimicrobial activity against penicillin-intermediate Streptococcus pneumoniae by broth microdilution method; in short: as §3
Streptococcus agalactiae = experiment: Antimicrobial activity against Streptococcus agalactiae by broth microdilution method; in short: as §5
[17] = fT>MIC Enterobacteriaceae infected mouse model for 1-log kill
Enterococcus faecalis [18] = experiment: Antimicrobial activity against Enterococcus faecalis by broth microdilution method; in short: as §1
Streptococcus pneumoniae [19] = experiment: Antimicrobial activity against penicillin-susceptible Streptococcus pneumoniae by broth microdilution method; in short: as §5
Pseudomonas aeruginosa [20] = experiment: Antimicrobial activity against multidrug resistant Pseudomonas aeruginosa by broth microdilution method; in short: as §2
Staphylococcus aureus [21] = experiment: Antimicrobial activity against methicillin-susceptible Staphylococcus aureus by broth microdilution method; in short: as §1
[22] = fT>MIC Staphylococcus aureus infected mouse model for 1-log kill
Klebsiella aerogenes = experiment: Antimicrobial activity against ESBL-negative Enterobacter aerogenes by broth microdilution method; in short: as §1
Proteus vulgaris = experiment: Antimicrobial activity against Proteus vulgaris by broth microdilution method; in short: as §1
Enterococcus faecium [23] = experiment: Antimicrobial activity against Enterococcus faecium by broth microdilution method; in short: as §1
Listeria monocytogenes = experiment: Antimicrobial activity against Listeria monocytogenes by broth microdilution method; in short: as §1
Moraxella catarrhalis = experiment: Antimicrobial activity against Moraxella catarrhalis by broth microdilution method; in short: as §1
Staphylococcus aureus [24] = experiment: Antimicrobial activity against methicillin-resistant Staphylococcus aureus by broth microdilution method; in short: as §2
Streptococcus pyogenes [25] = experiment: Antimicrobial activity against macrolide-susceptible Streptococcus pyogenes by broth microdilution method; in short: as §3
Staphylococcus [26] = experiment: Antimicrobial activity against methicillin-susceptible coagulase-negative Staphylococcus by broth microdilution method; in short: as §1
Providencia rettgeri = experiment: Antimicrobial activity against Proteus rettgeri by broth microdilution method; in short: as §1
Proteus mirabilis = experiment: Antimicrobial activity against Proteus mirabilis by broth microdilution method; in short: as §1
Haemophilus influenzae [27] = experiment: Antimicrobial activity against beta-lactamase-negative ampicillin resistant Haemophilus influenzae by broth microdilution method; in short: as §4
Streptococcus pneumoniae [28] = experiment: Antimicrobial activity against penicillin-resistant Streptococcus pneumoniae by broth microdilution method; in short: as §3
Morganella morganii = experiment: Antimicrobial activity against Morganella morganii by broth microdilution method; in short: as §1
Streptococcus pneumoniae [29] = experiment: Antimicrobial activity against levofloxacin-resistant Streptococcus pneumoniae by broth microdilution method; in short: as §3

CCO/N=C(\C(=O)N[C@@H]1C(=O)N2C(C(=O)[O-])=C(Sc3nc(-c4cc[n+](C)cc4)cs3)CS[C@H]12)c1nsc(NP(=O)(O)O)n1 [CEFTAROLINE FOSAMIL]
MIC (Enterococcus faecalis [1]): 1 µg/mL (≈ 1.46 µM)
MIC50 (Enterococcus faecalis [1]): 1 µg/mL (≈ 1.46 µM)
MIC90 (Enterococcus faecalis [1]): 4 µg/mL (≈ 5.84 µM)
MIC50 (Enterococcus faecium [2]): 1 µg/mL (≈ 1.46 µM)
MIC90 (Enterococcus faecium [2]): 16 µg/mL (≈ 23.4 µM)
MIC50 [3]: > 32 µg/mL
MIC90 [3]: > 32 µg/mL
MIC50 (Staphylococcus [4]): 0.25 µg/mL (≈ 0.365 µM)
MIC90 (Staphylococcus [4]): 0.5 µg/mL (≈ 0.73 µM)
MIC50 (Shigella sp.): 0.03 µg/mL (≈ 0.0438 µM)
MIC90 (Shigella sp.): 0.12 µg/mL (≈ 0.175 µM)
MIC50 (Burkholderia cepacia): > 32 µg/mL
MIC90 (Burkholderia cepacia): > 32 µg/mL
MIC (Serratia marcescens): 0.5 µg/mL (≈ 0.73 µM)
MIC50 (Serratia marcescens): 0.5 µg/mL (≈ 0.73 µM)
MIC90 (Serratia marcescens): 8 µg/mL (≈ 11.7 µM)
MIC (Streptococcus pyogenes [5]): 0.015 µg/mL (≈ 0.0219 µM)
MIC50 (Streptococcus pyogenes [5]): 0.015 µg/mL (≈ 0.0219 µM)
MIC90 (Streptococcus pyogenes [5]): 0.015 µg/mL (≈ 0.0219 µM)
MIC50 (Salmonella sp.): 0.12 µg/mL (≈ 0.175 µM)
MIC90 (Salmonella sp.): > 32 µg/mL
MIC (Haemophilus influenzae [6]): 0.015 µg/mL (≈ 0.0219 µM)
MIC50 (Haemophilus influenzae [6]): 0.015 µg/mL (≈ 0.0219 µM)
MIC90 (Haemophilus influenzae [6]): 0.015 µg/mL (≈ 0.0219 µM)
MIC (Staphylococcus aureus [7]): 0.5 µg/mL (≈ 0.73 µM)
MIC50 (Escherichia coli [8]): > 32 µg/mL
MIC90 (Escherichia coli [8]): > 32 µg/mL
MIC50 (Providencia stuartii): 1 µg/mL (≈ 1.46 µM)
MIC90 (Providencia stuartii): 4 µg/mL (≈ 5.84 µM)
MIC50 (Klebsiella pneumoniae [9]): 32 µg/mL (≈ 46.7 µM)
MIC90 (Klebsiella pneumoniae [9]): > 32 µg/mL
MIC50 (Escherichia coli [10]): 0.06 µg/mL (≈ 0.0876 µM)
MIC90 (Escherichia coli [10]): 1 µg/mL (≈ 1.46 µM)
MIC (Streptococcus viridans): 0.015 µg/mL (≈ 0.0219 µM)
MIC50 (Streptococcus viridans): 0.015 µg/mL (≈ 0.0219 µM)
MIC90 (Streptococcus viridans): 0.12 µg/mL (≈ 0.175 µM)
MIC50 (Staphylococcus aureus [11]): 1 µg/mL (≈ 1.46 µM)
MIC90 (Staphylococcus aureus [11]): 1 µg/mL (≈ 1.46 µM)
MIC50 (Pseudomonas aeruginosa [12]): 16 µg/mL (≈ 23.4 µM)
MIC90 (Pseudomonas aeruginosa [12]): > 32 µg/mL
fT>MIC [13]: 43%
MIC50 (Corynebacterium jeikeium): > 32 µg/mL
MIC90 (Corynebacterium jeikeium): > 32 µg/mL
MIC50 (Enterobacter cloacae): 0.12 µg/mL (≈ 0.175 µM)
MIC90 (Enterobacter cloacae): 0.5 µg/mL (≈ 0.73 µM)
MIC (Haemophilus influenzae [14]): 0.015 µg/mL (≈ 0.0219 µM)
MIC50 (Haemophilus influenzae [14]): 0.015 µg/mL (≈ 0.0219 µM)
MIC90 (Haemophilus influenzae [14]): 0.06 µg/mL (≈ 0.0876 µM)
MIC50 (Klebsiella pneumoniae [15]): 0.06 µg/mL (≈ 0.0876 µM)
MIC90 (Klebsiella pneumoniae [15]): 0.25 µg/mL (≈ 0.365 µM)
MIC50 (Streptococcus pneumoniae [16]): 0.03 µg/mL (≈ 0.0438 µM)
MIC90 (Streptococcus pneumoniae [16]): 0.06 µg/mL (≈ 0.0876 µM)
MIC (Streptococcus agalactiae): 0.015 µg/mL (≈ 0.0219 µM)
MIC50 (Streptococcus agalactiae): 0.015 µg/mL (≈ 0.0219 µM)
MIC90 (Streptococcus agalactiae): 0.015 µg/mL (≈ 0.0219 µM)
fT>MIC [17]: 41%
MIC50 (Enterococcus faecalis [18]): 2 µg/mL (≈ 2.92 µM)
MIC90 (Enterococcus faecalis [18]): 4 µg/mL (≈ 5.84 µM)
MIC (Streptococcus pneumoniae [19]): 0.015 µg/mL (≈ 0.0219 µM)
MIC50 (Streptococcus pneumoniae [19]): 0.015 µg/mL (≈ 0.0219 µM)
MIC90 (Streptococcus pneumoniae [19]): 0.015 µg/mL (≈ 0.0219 µM)
MIC50 (Pseudomonas aeruginosa [20]): 16 µg/mL (≈ 23.4 µM)
MIC (Staphylococcus aureus [21]): 0.25 µg/mL (≈ 0.365 µM)
MIC50 (Staphylococcus aureus [21]): 0.25 µg/mL (≈ 0.365 µM)
MIC90 (Staphylococcus aureus [21]): 0.25 µg/mL (≈ 0.365 µM)
fT>MIC [22]: 33%
MIC50 (Klebsiella aerogenes): 0.12 µg/mL (≈ 0.175 µM)
MIC90 (Klebsiella aerogenes): > 32 µg/mL
MIC50 (Proteus vulgaris): 16 µg/mL (≈ 23.4 µM)
MIC90 (Proteus vulgaris): > 32 µg/mL
MIC50 (Enterococcus faecium [23]): 32 µg/mL (≈ 46.7 µM)
MIC90 (Enterococcus faecium [23]): > 32 µg/mL
MIC50 (Listeria monocytogenes): 4 µg/mL (≈ 5.84 µM)
MIC90 (Listeria monocytogenes): 4 µg/mL (≈ 5.84 µM)
MIC50 (Moraxella catarrhalis): 0.12 µg/mL (≈ 0.175 µM)
MIC90 (Moraxella catarrhalis): 0.25 µg/mL (≈ 0.365 µM)
MIC (Staphylococcus aureus [24]): 0.5 µg/mL (≈ 0.73 µM)
MIC50 (Staphylococcus aureus [24]): 0.5 µg/mL (≈ 0.73 µM)
MIC90 (Staphylococcus aureus [24]): 1 µg/mL (≈ 1.46 µM)
MIC (Streptococcus pyogenes [25]): 0.015 µg/mL (≈ 0.0219 µM)
MIC50 (Streptococcus pyogenes [25]): 0.015 µg/mL (≈ 0.0219 µM)
MIC90 (Streptococcus pyogenes [25]): 0.015 µg/mL (≈ 0.0219 µM)
MIC50 (Staphylococcus [26]): 0.06 µg/mL (≈ 0.0876 µM)
MIC90 (Staphylococcus [26]): 0.25 µg/mL (≈ 0.365 µM)
MIC50 (Providencia rettgeri): 1 µg/mL (≈ 1.46 µM)
MIC90 (Providencia rettgeri): 4 µg/mL (≈ 5.84 µM)
MIC50 (Proteus mirabilis): 0.06 µg/mL (≈ 0.0876 µM)
MIC90 (Proteus mirabilis): 4 µg/mL (≈ 5.84 µM)
MIC50 (Haemophilus influenzae [27]): 0.12 µg/mL (≈ 0.175 µM)
MIC90 (Haemophilus influenzae [27]): 0.25 µg/mL (≈ 0.365 µM)
MIC50 (Streptococcus pneumoniae [28]): 0.25 µg/mL (≈ 0.365 µM)
MIC90 (Streptococcus pneumoniae [28]): 0.5 µg/mL (≈ 0.73 µM)
MIC50 (Morganella morganii): > 32 µg/mL
MIC90 (Morganella morganii): > 32 µg/mL
MIC50 (Streptococcus pneumoniae [29]): 0.03 µg/mL (≈ 0.0438 µM)
MIC90 (Streptococcus pneumoniae [29]): 0.25 µg/mL (≈ 0.365 µM)
